One assay has as its target Procathepsin L (Homo sapiens, UniProt P07711). The assay can be described thus: Inhibition of cathepsin L. Summed up:
(§1)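 Cathepsins B (2 nM), K (10 nM) or L (0.03 nM) in pH 6.1 phosphate/NaCl/DTT/EDTA/Tween-20 buffer. Preincubated 5 min at 37 °C with five inhibitor levels (10-90% inhibition), in duplicate. Cbz-Phe-Arg-AMC added at 5 and 2.5 µM (B, K) or 0.6 and 0.3 µM (L). AMC read at ex 355/em 450 nm for 5 min. Ki by Dixon plot.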

The target of the next assay is Cathepsin S (Homo sapiens, UniProt P25774). The experiment in a line: Inhibition of cathepsin S. The essentials: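 Cathepsin S at 0.6 nM in pH 6.1 100 mM sodium phosphate with 100 mM NaCl, 1 mM DTT, 1 mM EDTA and 0.001% Tween-20. Enzyme preincubated 5 min at 37 °C with five inhibitor concentrations (10-90% inhibition), in duplicate. Cbz-Leu-Arg-AMC added at 5 and 2.5 µM, then AMC read (ex 355/em 450 nm) over 5 min. Ki by Dixon method.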

The target of a further assay is T1, Cathepsin K (Homo sapiens, UniProt P43235).
T1 sequence (P43235 whole entry): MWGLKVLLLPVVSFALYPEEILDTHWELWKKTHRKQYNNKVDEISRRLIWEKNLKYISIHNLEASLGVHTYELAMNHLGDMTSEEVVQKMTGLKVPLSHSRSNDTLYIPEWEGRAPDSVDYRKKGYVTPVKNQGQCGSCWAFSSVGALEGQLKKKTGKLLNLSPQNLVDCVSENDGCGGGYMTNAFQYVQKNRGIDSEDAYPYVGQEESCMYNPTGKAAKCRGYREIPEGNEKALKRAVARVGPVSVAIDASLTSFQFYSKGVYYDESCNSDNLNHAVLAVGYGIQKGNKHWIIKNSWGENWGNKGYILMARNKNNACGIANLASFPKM
The assay can be described thus: Inhibition of cathepsin K. The essentials:
as §1

Another assay addresses Cathepsin B (Homo sapiens, UniProt P07858). The experiment in a line: Inhibition of cathepsin B. Summed up: as §1

The source of these data is ChEMBL document CHEMBL1137397, “Identification of selective, nonpeptidic nitrile inhibitors of cathepsin s using the substrate activity screening method” (J Med Chem, 2006).

Structures are written as SMILES.

For orientation: IC50 means the concentration at which inhibition is half-maximal. Lower therefore signals greater potency. The term Ki denotes the equilibrium dissociation constant of an inhibitor or competing ligand from its target.

Cathepsin S, sequence (P25774 whole entry): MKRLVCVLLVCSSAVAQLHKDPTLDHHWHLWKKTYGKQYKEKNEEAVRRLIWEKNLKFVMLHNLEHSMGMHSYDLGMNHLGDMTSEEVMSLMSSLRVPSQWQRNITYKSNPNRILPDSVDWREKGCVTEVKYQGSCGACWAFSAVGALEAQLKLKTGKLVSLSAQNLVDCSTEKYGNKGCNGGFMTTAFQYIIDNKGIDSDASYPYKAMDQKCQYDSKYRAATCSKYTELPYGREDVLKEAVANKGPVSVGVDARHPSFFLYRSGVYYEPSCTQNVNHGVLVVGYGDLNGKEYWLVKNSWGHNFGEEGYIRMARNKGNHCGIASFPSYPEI
Procathepsin L, sequence (P07711 whole entry): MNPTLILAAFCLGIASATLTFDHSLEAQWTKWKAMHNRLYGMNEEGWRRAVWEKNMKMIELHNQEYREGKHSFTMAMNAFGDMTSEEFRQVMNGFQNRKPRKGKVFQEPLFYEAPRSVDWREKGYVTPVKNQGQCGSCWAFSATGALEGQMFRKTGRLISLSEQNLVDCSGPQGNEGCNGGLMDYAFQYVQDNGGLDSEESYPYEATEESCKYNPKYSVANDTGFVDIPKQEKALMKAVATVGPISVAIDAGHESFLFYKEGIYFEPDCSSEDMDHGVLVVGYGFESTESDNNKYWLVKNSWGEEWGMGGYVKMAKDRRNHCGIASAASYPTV

`CCCC[C@@H](C#N)n1cc([C@@](C)(NC(=O)c2ccsc2)C2CCC(C)CC2)nn1` (stereo not given in full): the IC50 at Procathepsin L and against Cathepsin K was > 15 µM in each case. Further, the Ki was > 15 µM on Procathepsin L, 0.015 µM on Cathepsin S and > 15 µM at Cathepsin K.

As for `CCCC[C@@H](C#N)n1cc([C@@](C)(NC(=O)c2ccsc2)C(C)C)nn1`, the IC50 on Procathepsin L and against Cathepsin B was > 10 µM throughout. Moreover, the Ki at Procathepsin L was > 10 µM; at Cathepsin S, 0.42 µM; on Cathepsin B, > 10 µM; at Cathepsin K, 0.43 µM.

Regarding `CCCC[C@@H](C#N)n1cc([C@@](C)(NC(=O)c2ccccc2)C2CCCCC2)nn1`, the IC50 against Procathepsin L, against Cathepsin B and against Cathepsin K was > 10 µM each time. In addition, the Ki at Procathepsin L was > 10 µM; on Cathepsin S, 0.2 µM; at Cathepsin B, > 10 µM; on Cathepsin K it was > 10 µM.

In the case of `CCCC[C@@H](C#N)n1cc([C@@](C)(NC(=O)c2ccccc2)C(C)C)nn1`, the IC50 at Procathepsin L and on Cathepsin B was > 10 µM each time. The Ki is > 10 µM at Procathepsin L, 1.2 µM at Cathepsin S, > 10 µM on Cathepsin B and 0.88 µM on Cathepsin K.

As for `CCCC[C@@H](C#N)n1cc([C@@](C)(NC(=O)c2ccsc2)C2CCCCC2)nn1`, the IC50 at Procathepsin L and on Cathepsin B was > 10 µM throughout. Also, the Ki at Procathepsin L is > 10 µM; at Cathepsin S it was 0.018 µM; at Cathepsin B, > 10 µM; on Cathepsin K, 1.7 µM.
